Measurements reported in PubChem BioAssay AID651560 (Sanford-Burnham Center for Chemical Genomics, 2012).
Among all 360,000 compounds or so, about 820 (0.23%) were called active.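 How the source made its calls: active means compounds that cut the enzyme signal by at least half of the control window in the single-dose screen; inactive means the rest.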 What follows is part of a selection rich in actives, with near analogues and random picks from the rest.

Each compound was assayed against Low molecular weight phosphotyrosine protein phosphatase (Homo sapiens) (UniProt P24666) (assay: inhibition of human LMPTP-A enzyme – biochemical, fluorescence intensity, uHTS, primary screen (AID 651560;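 further: plate controls were DMSO wells with enzyme plus substrate for no effect and substrate without enzyme for full effect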)). Conditions: recombinant LMPTP-A, OMFP fluorogenic substrate, at 20 µM, stronger effect = higher value.
Chain of Low molecular weight phosphotyrosine protein phosphatase (Homo sapiens) (P24666 whole entry, looked up): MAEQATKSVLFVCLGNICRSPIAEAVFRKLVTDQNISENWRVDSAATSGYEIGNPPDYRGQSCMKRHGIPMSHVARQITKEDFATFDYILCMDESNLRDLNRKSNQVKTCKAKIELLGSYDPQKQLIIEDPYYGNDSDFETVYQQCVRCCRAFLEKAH
Method in brief: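 Assay system: LMPTP-A phosphatase enzyme | Input: 0.625 nM enzyme | Also added: Fluorogenic phosphatase substrate OMFP at 400 µM final | Compound dosing: One test concentration per compound, 20 µM, with 3% DMSO overall | Schedule: 50 min enzyme reaction at room temperature, protected from light | Signal: Fluorescence intensity | Benchmarks: no-enzyme and uninhibited controls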

SMILES	inhibition
C#CCN(N(C)c1ncc(C(F)(F)F)cc1Cl)S(=O)(=O)c1ccc2ccccc2c1	5.44% (inactive)
Nc1nc(C23CC4CC(CC(C4)C2)C3)cs1	-0.25% (inactive)
COCc1ccc(CN2CCC(Oc3ccc(C(=O)NCc4ccccn4)cc3)CC2)o1	-0.769% (inactive)
Cc1ccc(N2C(=O)C3C4C=CC(CC4)C3C2=O)cc1Br (stereo unspecified)	-1.41% (inactive)
CC(NC(=S)NNS(=O)(=O)c1ccc(C(C)(C)C)cc1)c1ccccc1 (stereo unspecified)	2.08% (inactive)
N#Cc1cc([N+](=O)[O-])ccc1Oc1cccc(/C=N/NC(=O)c2ccc(Cl)cc2)c1	0.464% (inactive)
CC(=O)c1ccccc1NC(=O)CC1(CC(=O)O)CCCCC1	-1.06% (inactive)
CCCc1c(C)nc2scc(-c3ccc(Cl)cc3)n2c1=O	-0.6% (inactive)
C=CCn1c(Oc2ccc(C(=O)OC)cc2)nc2c1c(=O)n(C)c(=O)n2C	-1.9% (inactive)
COc1cc(N2C(=O)c3ccccc3C2=O)c(Cl)cc1C(=O)OCC(=O)N1CCOCC1	0.755% (inactive)
O=C(NCc1cccnc1)c1cc(C2CCCN(C(=O)CCCc3ccccc3)C2)on1 (stereo unspecified)	-0.488% (inactive)
O=c1cc(CO)oc(C(Nc2cccc([N+](=O)[O-])c2)c2ccccn2)c1O (stereo unspecified)	-1.69% (inactive)
COc1cccc(C(O)c2nc(-c3ccc(C)c(C)c3)cs2)c1 (stereo unspecified)	3.13% (inactive)
Cc1cc(N2C(=O)C(O)=C(C(=O)c3ccc(C)o3)C2c2ccc(OCc3ccccc3)cc2)no1 (stereo unspecified)	52.5% (active)
CN(CC(=O)Nc1ccc(Cl)cc1)C(=O)CNC(=O)c1ccc2ccccc2c1	0.862% (inactive)
COc1ccc(Cc2nnc(NC(=O)Cc3cccs3)s2)cc1	76.7% (active)
CCOc1ccc(N(CC(=O)NC2CCCCCC2)S(=O)(=O)c2c(C)[nH]c(=O)[nH]c2=O)cc1	-1.41% (inactive)
COC(=O)CN1C(C)=Nc2ccc(Br)cc2C1c1ccccc1 (stereo unspecified)	-0.193% (inactive)
COc1ccc(Br)cc1/C=N/Nc1ccc(S(=O)(=O)Nc2ccccc2C(=O)O)cc1[N+](=O)[O-]	71.1% (active)
CCCc1nc(-c2cc3cc(C)ccc3[nH]c2=O)no1	-2.23% (inactive)
CCOC(=O)c1sc2nc(C)nc(SCC(N)=O)c2c1C	-0.32% (inactive)
CCN1C(=O)C(=O)N(CC(=O)Nc2cc(C)ccc2C)C1=O	-0.207% (inactive)

SMILES	inhibition
CCOC(=O)C1CCN(C(=O)c2ccc3c(=O)n4nc(Nc5ccccc5CC)sc4nc3c2)CC1	1.95% (inactive)
O=C(COc1ccc(/C=N/NC(=O)c2ccc(O)cc2)cc1)Nc1ccc([N+](=O)[O-])cc1	71.4% (active)
CCOC(=O)C1(CC2CCCCO2)CCN(Cc2nc(-c3cccs3)oc2C)CC1 (stereo unspecified)	0.186% (inactive)
CCC(C)N(C(=O)COC(=O)c1nc(Cl)ccc1Cl)C1CCS(=O)(=O)C1 (stereo unspecified)	-0.848% (inactive)
Cc1csc(NC(=O)CSc2nnc(-c3cccnc3)o2)n1	-0.391% (inactive)
CC1(C(=O)NCc2ccccc2)CN(S(C)(=O)=O)CC(=O)N1CC(F)(F)F (stereo unspecified)	-0.703% (inactive)
O=C(Nc1cc(S(=O)(=O)N2CCOCC2)ccc1N1CCOCC1)c1c(F)cccc1Cl	-0.613% (inactive)
COc1ccc(C(O)c2nc(-c3ccc4c(c3)OCO4)cs2)cc1 (stereo unspecified)	0.808% (inactive)
CCS(=O)(=O)N1Cc2ccccc2CC1C(=O)Nc1ccc(OC)cc1OC (stereo unspecified)	-0.419% (inactive)
N#CCSc1nn(-c2ccc(F)cc2)c(=S)s1	-0.858% (inactive)
O=C(Nc1cccc(Cl)c1)C1CCCN(c2cnccn2)C1 (stereo unspecified)	-0.511% (inactive)
Cc1sc2ncnc(SCC(=O)Nc3ccc(CN4CCCC4)cc3)c2c1C	23.7% (inactive)
C/C(=N\Nc1ccc(S(N)(=O)=O)cc1[N+](=O)[O-])c1cccs1	57.1% (active)
CCC1CCCCN1C(=O)CSc1nc(C)cc(C)n1 (stereo unspecified)	-0.356% (inactive)
COc1ccc2c(c1)c(=Cc1ccc(N(C)C)cc1)c1cc(-c3ccccc3)[n+](C)n12	96.2% (active)
CCn1ccnc1CNC(=O)CC1C(=O)NCCN1Cc1ccc(F)cc1Cl (stereo unspecified)	1.38% (inactive)
CCc1ccc(CCC(=O)Nc2ccc(S(N)(=O)=O)cc2)o1	-1.91% (inactive)
O=C(CO/N=C/c1ccccc1O)NNC(=O)c1ccccc1Cl	-0.137% (inactive)
CS(=O)(=O)c1ccc(C(=O)NNC(=O)c2cccs2)cc1	-1.18% (inactive)
COc1ccc(N(C)S(=O)(=O)c2cccc3nsnc23)cc1	-1.17% (inactive)
Cc1cccc(NC(=S)N(CCN(C)C)C(C)c2ccco2)c1 (stereo unspecified)	-1.32% (inactive)
CCOc1cccc(OCCCOc2cccc3cccnc23)c1	3.69% (inactive)

SMILES	inhibition
Cc1ccc(S(=O)(=O)N2[C@@H](c3ccc(Br)cc3)C(C(=O)O)=C[C@H]2CC2CCCC2)cc1	0.284% (inactive)
COc1cc(CCN=Cc2ccccc2O)c([N+](=O)[O-])cc1OC	0.174% (inactive)
CCN(c1ccccc1)S(=O)(=O)c1cc2c(cc1C)n(C)c(=O)c(=O)n2C	0.0122% (inactive)
CN1CCN(Cc2c(C(=O)N3CCc4ccccc4C3)nc3ccc(Cl)cn23)CC1	-1.43% (inactive)
CCOCCCNC(=O)C(NC(=O)Cc1c[nH]c2ccccc12)c1ccc(OC)cc1 (stereo unspecified)	-1.16% (inactive)
Cc1ccc(C(=O)NNC(=O)c2cc3cc4ccccc4nc3s2)cc1	50.6% (active)
COc1ccc2[nH]c(=O)c(-c3noc(-c4ccc(F)cc4)n3)cc2c1	48.8% (active)
COc1cccc(N(C(=O)c2ccn[nH]2)C2(C(=O)Nc3c(C)cccc3C)CCCCC2)c1	-0.749% (inactive)
C[C@H](CO)N1C[C@H](C)[C@H](CN(C)C(=O)Nc2ccc3c(c2)OCO3)Oc2ncc(Br)cc2C1=O	-2.87% (inactive)
C[C@@H](C(=O)Nc1ccc2ccccc2c1)[C@@H]1C[C@@]1(C)[C@@H](NC(=O)c1cccnc1)c1ccccc1	0.267% (inactive)
Cn1c(=O)c(=O)n(C)c2cc(S(=O)(=O)CCC(=O)N3CCCCC3)ccc21	-0.491% (inactive)
COc1cccc(CNC(=O)C(=O)NCCC2CCCCN2S(=O)(=O)c2ccc(C)cc2)c1 (stereo unspecified)	0.141% (inactive)
CCCNS(=O)(=O)c1ccc(CCC(=O)NCc2cccnc2)cc1	-0.651% (inactive)
CC1(C)C2CC=C(/C=N/NC(=O)c3ccc(Cl)cc3)C1C2 (stereo unspecified)	-2.83% (inactive)
CC(Oc1ccc(F)cc1F)C(=O)/C=C/N(C)C (stereo unspecified)	0.234% (inactive)
C[C@H](NC(=O)NCCc1ccccc1)C(=O)O	0.573% (inactive)
Cc1c(CCC(=O)O)c(=O)oc2c(C)c(OCc3ccccc3Cl)ccc12	86.6% (active)
O=C(Nc1cc2c3c(c1)C1CCCC1CN3CC1CCCC21)c1ccc([N+](=O)[O-])cc1 (stereo unspecified)	2.81% (inactive)
COc1ccc(NC(=O)CN2C(=O)CSC2=O)cc1	-1.92% (inactive)
Cn1c(=O)c2c(ncn2CC(=O)N/N=C/c2cn[nH]c2-c2ccc(F)cc2)n(C)c1=O	-0.239% (inactive)
Cn1c(CN2CCOCC2)nc2cc(NC(=O)c3ccc(Cl)cc3)ccc21	-0.278% (inactive)
O=C(CCN1C(=O)c2ccncc2C1=O)Nc1ccc2c(c1)OCCO2	0.479% (inactive)

SMILES	inhibition
O=c1ccc2cc(S(=O)(=O)N3CCN(c4ccccc4)CC3)ccc2o1	-2.32% (inactive)
CCn1ccnc1CNC(=O)CC1C(=O)NCCN1CCCc1ccccc1 (stereo unspecified)	-2.22% (inactive)
CCCc1ccc(-c2c(C)sc(NC(=O)c3ccnn3C)c2C#N)cc1	1.55% (inactive)
Cc1csc(=O)n1CC(=O)Nc1ccc(S(C)(=O)=O)cc1	0.0764% (inactive)
O=C(Nc1ccncc1)c1cc(-c2ccccn2)nc2ccc(Br)cc12	51.5% (active)
Cc1cc(F)ccc1NC(=O)C(C)n1c2ccccc2c2nc(=O)cc(C)n21 (stereo unspecified)	-1.13% (inactive)
Cc1ccc(Cc2c(-c3ccc(Cl)cc3)nc3c4ccccc4ccn23)cc1	6.26% (inactive)
Cc1cccc(NC(=O)CSc2nnc(CCCCCNC(=O)OC(C)(C)C)o2)c1C	-0.643% (inactive)
O=C(CCN1C(=O)[C@@H]2Cc3ccccc3CN2C1=O)NCc1ccccc1	0.0399% (inactive)
COC(=O)c1ccc(C23CC4(C2)[C@H](CN(Cc2cccnc2)[C@@H]4c2ccccc2)C3c2ccc(Cl)nc2)cc1 (stereo partly specified)	8.71% (inactive)
O=c1c(-c2ccccc2)cnc2n1CCS2	-1.57% (inactive)
CNc1cnc(-c2cc(OC)c(OC)c(OC)c2)cn1	0.718% (inactive)
O=C1c2ccccc2C(Nc2ccc3c(c2)OCCO3)N1Cc1ccco1 (stereo unspecified)	0.866% (inactive)
CCCN1C(=O)C(NS(=O)(=O)c2ccc(N)cc2)(C(F)(F)F)C(C(=O)OC)=C1C (stereo unspecified)	-1.38% (inactive)
O=C1COc2c1ccc(O)c2O	2.2% (inactive)
CCOP(=O)(OCC)C(Nc1cccc(C)c1)c1ccc(F)cc1 (stereo unspecified)	0.494% (inactive)
CCSc1nc(=S)n(CC)c(C)c1C(C)=O	-0.754% (inactive)
CCCNC(=O)NC(=O)COC(=O)CC(NC(N)=O)c1ccc(Cl)cc1 (stereo unspecified)	-1.19% (inactive)
CC1CCN(C(=S)c2cccc(O)c2)CC1	0.643% (inactive)
Cc1c(Nc2nc3ccccc3nc2NS(=O)(=O)c2cccs2)c(=O)n(-c2ccccc2)n1C	-0.947% (inactive)
